Experimental data reported in publication PMC9166452 (International Journal of Nanomedicine, 2022).
Entries after “also recorded” stand apart in the source; their conditions may differ. Where a name gives a salt, the structure may show the parent alone.

Experiments:
Caco-2 cell monolayers = assay: Bidirectional transport across Caco-2 cell monolayers; assay type: in vitro ADME; conditions: AP→BL, 4°C
Method in brief: (§1)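 Monolayers of Caco-2 cells were grown on 0.4-μm polycarbonate Transwell inserts (2×10^5 cells/well) and used only after passing a TEER check. Free or TPGS-micelle test compound (2 μg/mL) was added apically or basolaterally and incubated 4 h at 37°C. Receiver fluid was assayed by HPLC. Verapamil was co-incubated 4 h. AP→BL transport was also run at 4°C. Papp = (dQ/dt)/(A·C0); ER = Papp(BL→AP)/Papp(AP→BL).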

[1] = as above; assay type: in vitro ADME; conditions: human, Caco-2
Method in brief: as §1

P-glycoprotein (P-gp) = assay: as above; assay type: in vitro ADME; conditions: human, Caco-2, with verapamil 100 µM
Method in brief: as §1

[2] = In vitro release in simulated gastrointestinal fluids; assay type: physicochemical
[3] = oral, cited from earlier work
In vivo toxicity [4] = assay: In vivo toxicity; parameters: species or system BALB/c nude mice; conditions: 0.25 mg/kg oral
Method in brief: (§2)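 Female BALB/c nude mice (4 weeks old) received MDA-MB-231 cells (1×10^6/mouse) subcutaneously in the right thigh. At 50–100 mm3 they were randomised to PBS, free or micelle-loaded test compound, given 0.25 mg/kg by oral gavage every two days on days 0–14. Tumor size and body weight were taken every two days to day 17, then organs and tumors went to pathology/TUNEL. TIR was derived from mean tumor size, dosed vs control.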

[5] = mice, oral administration; cited from earlier work
[6] = tested on: orthotopic TNBC (MDA-MB-231 cells); assay: Oral treatment combined with surgery on orthotopic TNBC in nude mice; assay type: in vivo, BALB/c nude mice; conditions: after tumor resection surgery
Method in brief: (§3)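 MDA-MB-231 cells (1×10^6/mouse) were injected into the second right mammary gland of nude mice. Caliper volume was V = (a×b2)/2. At 80–100 mm3, tumors were resected under isoflurane, leaving 5–10% residual. Twenty mice were split into four arms (surgery plus PBS, blank TPGS micelles, free or micelle-loaded test compound), dosed orally at equal volume every two days on days 0–14. Tumor size and body weight were followed every two days to day 17. Organs, including jejunum and lungs, and tumors were then taken for histology.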

[7] = tested on: subcutaneous xenografts of MDA-MB-231 cells; assay: Oral treatment of subcutaneous TNBC xenografts in nude mice; assay type: in vivo, BALB/c nude mice
Method in brief: as §2

In vivo toxicity [8] = assay: In vivo toxicity; parameters: species or system BALB/c nude mice; conditions: after tumor resection surgery, oral
Method in brief: as §3

[9] = patients with advanced solid tumors

In the case of `O=C(CC1NCCCC1O)Cn1cnc2cc(Br)c(Cl)cc2c1=O` (stereo not shown) [HF, Halofuginone hydrobromide], the “Papp at 4°C compared with 37°C” value (Caco-2 cell monolayers) is reported as “lower than those at 37 °C”, the Papp A→B at 4 h, 2 μg/mL [1] is reported as 4.73 ± 0.28 ×10⁻⁶ cm/s and the Papp B→A at 4 h, 2 μg/mL [1] is reported as 8.72 ± 0.16 ×10⁻⁶ cm/s. It also gave an efflux ratio at 4 h, 2 μg/mL [1] of 1.84, a Papp A→B at 4 h, 2 μg/mL (P-glycoprotein (P-gp)) of 6.25 ± 0.75 ×10⁻⁶ cm/s and a Papp B→A at 4 h, 2 μg/mL (P-glycoprotein (P-gp)) of 5.9 ± 0.1 ×10⁻⁶ cm/s. For the same compound, the efflux ratio at 4 h, 2 μg/mL (P-glycoprotein (P-gp)) was 0.94, the “cumulative release percentage (CRP) of HF” value ([2]; simulated gastric fluids, from 0 to 8 hours) was 53.25% and the “cumulative release percentage (CRP) of HF” value ([2]; simulated gastric fluids, from 8 to 12 hours) was 19.6%. For the same compound, the “cumulative release percentage (CRP) of HF” value ([2]; simulated gastric fluids, within 24 hours) was 80.03%, the “cumulative release percentage (CRP) of HF” value ([2]; simulated intestinal fluids, from 0 to 8 hours) was 54.39% and the “cumulative release percentage (CRP) of HF” value ([2]; simulated intestinal fluids, from 8 to 12 hours) was 18.17%. For the same compound, the “cumulative release percentage (CRP) of HF” value ([2]; simulated intestinal fluids, within 24 hours) was 82.61%, the “"acute" maximum tolerated dose (MTD)” value [3, 9] was 3.5 mg/day and the “dose-limiting toxicities (DLT)” value [3, 9] was “nausea, vomiting, and fatigue”. For the same compound, the “dose recommended for chronic administration in Phase II clinical studies” value [3] was 0.5 mg/day, the “histology of jejunum / bleeding (H&E)” value (In vivo toxicity [4]) was “jejunum hemorrhage” and the body weight change (In vivo toxicity [4]; every two days on days 0–14) was “caused the loss of body weight”. The “detection in plasma and red blood cells” value [5] was “not detected in plasma and red blood cells”, the “persistence in kidneys, liver and lungs” value [5] was “up to 48 hours” and the “expression of Bcl-2, Bax and Caspase-3 in tumor (immunohistochemistry)” value [6] was “regulated by HF and HTPM treatment”. The “lung metastasis (H&E, visual inspection)” value [6] was “normal histological features without any tumors”, the “tumor growth vs PBS- and FTPM-treated groups” value [6] was “significant delay in tumor growth” and the “tumor necrosis (H&E staining)” value [6] was “larger necrotic area than those from the PBS- and FTPM-treated groups”. The “tumor inhibition rate (TIR)” value ([6]; every two days on days 0–14) was 43.57% ± 1.15, the “tumor inhibition rate (TIR)” value ([7]; 0.25 mg/kg HF, oral gavage, every two days on days 0–14) was 47.55% ± 1.32 and the “tumor size vs untreated mice” value ([7]; 0.25 mg/kg oral, 12 days after oral administration) was “significant reduction in tumor size”. The “tumor necrosis (H&E staining)” value ([7]; 0.25 mg/kg oral, tumor sections) was “larger necrotic area than those from the PBS group”, the “expression of Bcl-2, Bax and Caspase-3 in tumor (immunohistochemistry)” value ([7]; 0.25 mg/kg oral, tumor tissues) was “markedly upregulated the expression of Bax and Caspase-3, and downregulated the expression of Bcl-2” and the body weight change (In vivo toxicity [8]) was “caused the loss of body weight; also recorded: significant loss of body weight”. The “histology of jejunum (H&E)” value (In vivo toxicity [8]) was “jejunum bleeding; also recorded: jejunum congestion was found”.
